Data published in ChEMBL document CHEMBL3232838, “Synthesis, crystal structure and biological evaluation of some novel 1,2,4-triazolo[3,4-b]-1,3,4-thiadiazoles and 1,2,4-triazolo[3,4-b]-1,3,4-thiadiazines” (Eur J Med Chem, 2014).

Assays:
Leishmania major [1] = experiment: Antileishmanial activity against promastigote form of Leishmania major at 0.1 uM after 72 hrs by MTT assay; type: functional
Method in brief: (§1)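 Log-phase promastigotes grown at 25 °C in phenol-red-free D-MEM/F-12 with 10% heat-inactivated FBS, washed in PBS, seeded at 2.5×10⁶/mL (100 µL/well). Compounds in triplicate wells, 72 h at 25 °C; amphotericin B standard. MTT (5 mg/mL stock) 3 h, stopped with 50% isopropanol/10% SDS, OD570 minus 690. Percent inhibition vs control; mean ± SEM of three independent experiments.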

[2] = biological target: Intestinal-type alkaline phosphatase (Bos taurus) (UniProt P19111); experiment: Inhibition of calf intestinal alkaline phosphatase using p-nitrophenyl phosphate as substrate preincubated for 10 mins before substrate addition after 30 mins; design: concentration or dose not given beside the values
[3] = Anticancer activity against Syrian golden hamster BHK21 cells at 1 uM after 48 hrs by SRB assay; type: functional; details: Mesocricetus auratus, BHK-21, 48 h; read-out: GI
Method in brief: (§2)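 RPMI-1640 culture with 10% heat-inactivated FBS, 2 mM glutamine, 1 mM pyruvate and penicillin/streptomycin at 37 °C, 5% CO2. Cells per 96-well well: H157 10⁴, BHK-21 5×10⁴. After 24 h, monolayers were exposed to 100, 10, 1 or 0.1 µM compound for 48 h, with vincristine as standard. Cells were fixed in cold 50% TCA (4 °C, 1 h) and stained with 0.4% SRB in 1% acetic acid (30 min). Dye was dissolved in 10 mM Tris and read at A490 minus A630. Read-out was percent inhibition.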

NCI-H157 [4] = experiment: Anticancer activity against human NCI-H157 cells at 100 uM after 48 hrs by SRB assay; type: functional; details: NCI-H157, 48 h, read-out: GI; method in brief: as §2
[5] = Anticancer activity against Syrian golden hamster BHK21 cells at 100 uM after 48 hrs by SRB assay; type: functional; details: Mesocricetus auratus, BHK-21, 48 h; read-out: GI; method in brief: as §2
[6] = Anticancer activity against Syrian golden hamster BHK21 cells at 0.1 uM after 48 hrs by SRB assay; type: functional; details: Mesocricetus auratus, BHK-21, 48 h; read-out: GI; method in brief: as §2
Leishmania major [7] = experiment: Antileishmanial activity against promastigote form of Leishmania major at 1 uM after 72 hrs by MTT assay; type: functional; method in brief: as §1
NCI-H157 [8] = experiment: Anticancer activity against human NCI-H157 cells at 1 uM after 48 hrs by SRB assay; type: functional; details: NCI-H157, 48 h, read-out: GI; method in brief: as §2
NCI-H157 [9] = experiment: Anticancer activity against human NCI-H157 cells at 10 uM after 48 hrs by SRB assay; type: functional; details: NCI-H157, 48 h, read-out: GI; method in brief: as §2
NCI-H157 [10] = experiment: Anticancer activity against human NCI-H157 cells at 0.1 uM after 48 hrs by SRB assay; type: functional; details: NCI-H157, 48 h, read-out: GI; method in brief: as §2
[11] = biological target: Acetylcholinesterase (Electrophorus electricus) (UniProt O42275); experiment: Inhibition of electric eel acetylcholinesterase using acetylthiocholine iodide as substrate preincubated for 10 mins before substrate addition after 15 mins by Ellman's method
Leishmania major [12] = experiment: Antileishmanial activity against promastigote form of Leishmania major at 100 uM after 72 hrs by MTT assay; type: functional; method in brief: as §1
Leishmania major [13] = experiment: Antileishmanial activity against promastigote form of Leishmania major at 10 uM after 72 hrs by MTT assay; type: functional; method in brief: as §1
[14] = Anticancer activity against Syrian golden hamster BHK21 cells at 10 uM after 48 hrs by SRB assay; type: functional; details: Mesocricetus auratus, BHK-21, 48 h; read-out: GI; method in brief: as §2
Cholinesterase = Cholinesterase (Homo sapiens, UniProt P06276); experiment: Inhibition of human BChE using butyrylthiocholine iodide as substrate preincubated for 10 mins before substrate addition after 15 mins by Ellman's method; design: concentration or dose not given beside the values
Method in brief: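 Ellman assay in 50 mM Tris-HCl, 0.1 M NaCl, 0.02 M MgCl2, pH 8.0, with DMSO at 1% final. hBChE (3.4 U/mg) is preincubated with compound for 10 min at 25 °C. Blanks lack enzyme or substrate. IC50 from linear regression.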

Chain of Intestinal-type alkaline phosphatase (Bos taurus) (P19111 20-506 limits assumed): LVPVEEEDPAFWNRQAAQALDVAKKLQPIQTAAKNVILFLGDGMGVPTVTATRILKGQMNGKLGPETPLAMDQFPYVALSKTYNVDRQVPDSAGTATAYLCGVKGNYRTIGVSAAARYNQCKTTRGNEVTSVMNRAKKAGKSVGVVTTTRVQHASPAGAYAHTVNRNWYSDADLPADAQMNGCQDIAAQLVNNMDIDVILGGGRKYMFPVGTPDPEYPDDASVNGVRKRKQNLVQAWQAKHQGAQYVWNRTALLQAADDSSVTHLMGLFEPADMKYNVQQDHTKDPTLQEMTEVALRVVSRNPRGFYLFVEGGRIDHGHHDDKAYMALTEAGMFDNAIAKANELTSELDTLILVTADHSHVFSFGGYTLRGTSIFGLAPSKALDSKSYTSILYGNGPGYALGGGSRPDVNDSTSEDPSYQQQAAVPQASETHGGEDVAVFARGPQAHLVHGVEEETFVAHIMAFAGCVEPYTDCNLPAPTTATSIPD
Chain of Cholinesterase (P06276 whole entry): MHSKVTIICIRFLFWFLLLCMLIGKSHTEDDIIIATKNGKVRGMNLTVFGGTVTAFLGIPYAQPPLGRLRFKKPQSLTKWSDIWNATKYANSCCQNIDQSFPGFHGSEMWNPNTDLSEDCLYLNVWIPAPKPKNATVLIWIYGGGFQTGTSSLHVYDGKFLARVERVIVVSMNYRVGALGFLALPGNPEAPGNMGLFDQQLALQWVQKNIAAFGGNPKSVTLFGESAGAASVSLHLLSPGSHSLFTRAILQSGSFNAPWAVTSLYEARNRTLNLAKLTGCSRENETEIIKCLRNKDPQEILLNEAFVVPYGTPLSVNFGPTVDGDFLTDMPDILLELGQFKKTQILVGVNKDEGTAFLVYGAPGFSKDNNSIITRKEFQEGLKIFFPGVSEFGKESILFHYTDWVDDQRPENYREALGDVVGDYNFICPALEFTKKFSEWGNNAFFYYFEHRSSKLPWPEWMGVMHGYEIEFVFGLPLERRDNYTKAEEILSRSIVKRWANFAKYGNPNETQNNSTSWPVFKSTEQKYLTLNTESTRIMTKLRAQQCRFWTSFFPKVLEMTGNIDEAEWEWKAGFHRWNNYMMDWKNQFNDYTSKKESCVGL
Chain of Acetylcholinesterase (Electrophorus electricus) (O42275 24-633 limits assumed): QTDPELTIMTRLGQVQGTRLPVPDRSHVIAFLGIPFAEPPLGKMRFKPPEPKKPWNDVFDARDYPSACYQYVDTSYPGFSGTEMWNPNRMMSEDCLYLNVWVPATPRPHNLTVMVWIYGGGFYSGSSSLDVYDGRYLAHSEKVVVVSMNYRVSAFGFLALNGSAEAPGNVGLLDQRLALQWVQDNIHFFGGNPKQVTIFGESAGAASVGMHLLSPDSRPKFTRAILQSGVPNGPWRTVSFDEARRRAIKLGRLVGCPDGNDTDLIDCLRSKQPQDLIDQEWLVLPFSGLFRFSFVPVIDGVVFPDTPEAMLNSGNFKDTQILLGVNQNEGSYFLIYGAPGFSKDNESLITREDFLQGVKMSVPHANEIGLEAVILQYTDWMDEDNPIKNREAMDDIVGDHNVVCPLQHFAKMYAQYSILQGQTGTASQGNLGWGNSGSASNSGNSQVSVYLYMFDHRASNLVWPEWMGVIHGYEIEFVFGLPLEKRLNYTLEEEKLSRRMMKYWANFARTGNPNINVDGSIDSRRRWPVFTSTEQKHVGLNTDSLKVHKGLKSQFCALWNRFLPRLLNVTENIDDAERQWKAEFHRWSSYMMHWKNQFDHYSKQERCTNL

With Fc1cc(Cl)c(-c2nn3c(-c4ccncc4)nnc3s2)cc1F as the compound, how does the inhibition at 0.1 µM (Leishmania major [1]) read?
The inhibition at 0.1 µM was 31.3%.

What about the inhibition [2] of the same compound?
Its inhibition is 31.6%.

What about the inhibition of growth at 1 µM [3] of the same compound?
Its inhibition of growth at 1 µM is 49.7%.

And the inhibition of growth at 100 µM (NCI-H157 [4])?
The inhibition of growth at 100 µM was 49.2%.

What about the inhibition of growth at 100 µM [5] of the same compound?
The inhibition of growth at 100 µM was 58.9%.

What about the inhibition of growth at 0.1 µM [6] of the same compound?
Its inhibition of growth at 0.1 µM is 46.7%.

What about the inhibition at 1 µM (Leishmania major [7]) of the same compound?
The inhibition at 1 µM was 35.4%.

And the inhibition of growth at 1 µM (NCI-H157 [8])?
The inhibition of growth at 1 µM was 41.4%.

What about the inhibition of growth at 10 µM (NCI-H157 [9]) of the same compound?
The inhibition of growth at 10 µM was 45.2%.

And the inhibition of growth at 0.1 µM (NCI-H157 [10])?
Its inhibition of growth at 0.1 µM is 36.4%.

What about the inhibition [11] of the same compound?
The inhibition was 47.2%.

And the inhibition at 100 µM (Leishmania major [12])?
Its inhibition at 100 µM is 40.3%.

And the inhibition at 10 µM (Leishmania major [13])?
The inhibition at 10 µM was 37.9%.

And the inhibition of growth at 10 µM [14]?
The inhibition of growth at 10 µM was 53.9%.

And the inhibition (Cholinesterase)?
Its inhibition is 18.2%.
